Reference: ChEMBL document CHEMBL3098054, “The synthesis of novel taxoids for oral administration” (Bioorg Med Chem, 2014)

Columns and labels:
HT-29 = assay: Cytotoxicity against human HT-29 cells at 1 uM after 72 hrs by MTT assay; format: functional; conditions: HT-29, 72 h, read-out: GI
Method in brief: (§1)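 Cells plated at 2000–5000/well, attached overnight at 37 °C. DMSO stocks (100 mM) serially diluted in medium to a final 1 µM, tested in duplicate wells. Exposure 72 h at 37 °C, 5% CO₂. MTT (5 mg/mL, 10 µL) added for 4 h. Lysis in 10% SDS / 5% isopropanol / 0.012 N HCl, then OD read at 580–680 nm.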

HeLa = assay: Cytotoxicity against human HeLa cells at 1 uM after 72 hrs by MTT assay; format: functional; conditions: read-out: GI; method in brief: as §1
[1] = Apparent permeability from apical to basolateral side in human Caco2 cells at 10 uM after 90 mins by LC-MS/MS analysis; format: ADME, cell-based, Caco-2; conditions: Caco-2
HL-60 = assay: Cytotoxicity against human HL60 cells at 1 uM after 72 hrs by MTT assay; format: functional; conditions: HL-60, 72 h, read-out: GI; method in brief: as §1
A2780 = assay: Cytotoxicity against human A2780 cells at 1 uM after 72 hrs by MTT assay; format: functional; conditions: A2780, 72 h, read-out: GI; method in brief: as §1
[2] = Apparent permeability from basolateral to apical side in human Caco2 cells at 10 uM after 90 mins by LC-MS/MS analysis; format: ADME, cell-based, Caco-2; conditions: Caco-2
NCI-H460 = assay: Cytotoxicity against human NCI-H460 cells at 1 uM after 72 hrs by MTT assay; format: functional; conditions: NCI-H460, 72 h, read-out: GI; method in brief: as §1
DU-145 = assay: Cytotoxicity against human DU145 cells at 1 uM after 72 hrs by MTT assay; format: functional; conditions: DU-145, 72 h, read-out: GI; method in brief: as §1
[3] = Efflux ratio of apparent permeability from basolateral to apical side over apical to basolateral side in human Caco2 cells at 10 uM after 90 mins by LC-MS/MS analysis; format: ADME, cell-based, Caco-2; conditions: Caco-2
Method in brief: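 Caco-2 cells cultured 21 days on 24-well inserts, TEER >250 Ω·cm². Monolayers pre-incubated in HBSS pH 7.4 at 37 °C. Compound added to the donor side at 10 µM, 37 °C, 5% CO₂, 90 min, in the A-to-B and B-to-A directions. Donor and receiver levels measured by LC-MS/MS. Papp calculated from receiver amount, membrane area 0.7 cm², time and initial donor concentration. Efflux ratio = B–A/A–B.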

A-375 = assay: Cytotoxicity against human A375 cells at 1 uM after 72 hrs by MTT assay; format: functional; conditions: A-375, 72 h, read-out: GI
Method in brief: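 Cells plated at 2000–5000/well, attached overnight at 37 °C. DMSO stocks (100 mM) serially diluted in medium to a final 1 µM, tested in duplicate wells. MTT (5 mg/mL, 10 µL) added for 4 h. Lysis in 10% SDS / 5% isopropanol / 0.012 N HCl, then OD read at 580–680 nm.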

MCF7 [4] = assay: Cytotoxicity against human MCF7 cells at 1 uM after 72 hrs by MTT assay; format: functional; conditions: MCF7, 72 h, read-out: GI; method in brief: as §1
MCF7 [5] = assay: Cytotoxicity against human MCF7 cells after 72 hrs by MTT assay; format: functional, cell-based; conditions: MCF7, 72 h
Method in brief: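 MCF-7 cells exposed to compound for 72 h and read by MTT. At least six replicate wells per assay, run on three separate occasions. IC₅₀ given as mean with standard deviation.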

Structure (SMILES)	inhibition of growth at 1 µM (HT-29) [%]	inhibition of growth at 1 µM (HeLa) [%]	Papp A→B at 1.5 h, 10 µM [1] [×10⁻⁶ cm/s]	inhibition of growth at 1 µM (HL-60) [%]	inhibition of growth at 1 µM (A2780) [%]	Papp B→A at 1.5 h, 10 µM [2] [×10⁻⁶ cm/s]	inhibition of growth at 1 µM (NCI-H460) [%]	inhibition of growth at 1 µM (DU-145) [%]	efflux ratio at 1.5 h, 10 µM [3]	inhibition of growth at 1 µM (A-375) [%]	inhibition of growth at 1 µM (MCF7 [4]) [%]	IC50 (MCF7 [5]) [nM]
CC(=O)O[C@H]1C(=O)[C@@]2(C)[C@H]([C@H](OC(=O)c3ccccc3)[C@]34OC(=O)O[C@H]3[C@H](OC(=O)[C@H](O)[C@H](CC(C)C)NC(=O)OC(C)(C)C)C(C)=C1C4(C)C)[C@]1(OC(C)=O)CO[C@@H]1C[C@@H]2O [ORTATAXEL]	87.7	99.5	2.8	96.5	96.4	19.2	85.5	90.6	6.84	96.7	88.7	
CO[C@H]1C[C@H]2OC[C@@]2(OC(C)=O)[C@H]2[C@H](OC(=O)c3ccccc3)[C@]3(O)C[C@H](OC(=O)[C@H](O)[C@@H](NC(=O)OC(C)(C)C)c4ccccc4)C(C)=C([C@@H](OC(=O)N(C)C)C(=O)[C@]12C)C3(C)C	87.9	99.8	8.11	97.2	94.8	33.1	83.3	84.8	4.08	87.7	93.5	1.58
CO[C@H]1C(=O)[C@]2(C)CC[C@H]3OC[C@@]3(OC(C)=O)[C@H]2[C@H](OC(=O)c2ccccc2)[C@]2(O)C[C@H](OC(=O)[C@H](O)[C@H](CC(C)C)NC(=O)OC(C)(C)C)C(C)=C1C2(C)C		99.3	7.17			38.6			5.12			3.06
COC(=O)O[C@H]1C[C@H]2OC[C@@]2(OC(C)=O)[C@H]2[C@H](OC(=O)c3ccccc3)[C@]3(O)C[C@H](OC(=O)[C@H](O)[C@H](CC(C)C)NC(=O)OC(C)(C)C)C(C)=C([C@@H](OC)C(=O)[C@]12C)C3(C)C		100	7.16			36.4						2.81
CO[C@H]1C(=O)[C@@]2(C)[C@H]([C@H](OC(=O)c3ccccc3)[C@]34OC(=O)O[C@H]3[C@H](OC(=O)[C@H](O)[C@@H](NC(=O)OC(C)(C)C)c3ccccc3)C(C)=C1C4(C)C)[C@]1(OC(C)=O)CO[C@@H]1C[C@@H]2O	86.6	100	0.88	97.5	95	44.7	82.7	86.8	51	92.5	87.1	
COC(=O)O[C@H]1C[C@H]2OC[C@@]2(OC(C)=O)[C@H]2[C@H](OC(=O)c3ccccc3)[C@]3(O)C[C@H](OC(=O)[C@H](O)[C@@H](NC(=O)OC(C)(C)C)c4ccccc4)C(C)=C([C@@H](OC)C(=O)[C@]12C)C3(C)C	89.7	102	6.97	97	96.4	38.8	89.5	88.5	5.23	97.4	103	4.97
CO[C@H]1C(=O)[C@]2(C)CC[C@H]3OC[C@@]3(OC(C)=O)[C@H]2[C@H](OC(=O)c2ccccc2)[C@]23OC(=O)O[C@H]2[C@H](OC(=O)[C@H](O)[C@@H](NC(=O)OC(C)(C)C)c2ccccc2)C(C)=C1C3(C)C	87.3	99.9	2.64	97.7	96	25.3	84.7	89.1	9.56	94.4	86.3	4.49
COC(=O)O[C@H]1C(=O)[C@]2(C)[C@@H](OC)C[C@H]3OC[C@@]3(OC(C)=O)[C@H]2[C@H](OC(=O)c2ccccc2)[C@]2(O)C[C@H](OC(=O)[C@H](O)[C@H](CC(C)C)NC(=O)OC(C)(C)C)C(C)=C1C2(C)C		99.7	8.87			33.3						2.9
COC(=O)O[C@H]1C[C@H]2OC[C@@]2(OC(C)=O)[C@H]2[C@H](OC(=O)c3ccccc3)[C@]34OC(=O)O[C@H]3[C@H](OC(=O)[C@H](O)[C@H](CC(C)C)NC(=O)OC(C)(C)C)C(C)=C([C@@H](OC)C(=O)[C@]12C)C4(C)C			0.92			7.16			7.81			2.94
COC(=O)O[C@H]1C(=O)[C@]2(C)[C@@H](OC)C[C@H]3OC[C@@]3(OC(C)=O)[C@H]2[C@H](OC(=O)c2ccccc2)[C@]2(O)C[C@H](OC(=O)[C@H](O)[C@@H](NC(=O)OC(C)(C)C)c3ccccc3)C(C)=C1C2(C)C	87.3	99.5	6.91	97.4	94.1	29.2	80.4	83.3	4.22	103	95.3	1.4
CO[C@H]1C(=O)[C@]2(C)[C@@H](OC(=O)N(C)C)C[C@H]3OC[C@@]3(OC(C)=O)[C@H]2[C@H](OC(=O)c2ccccc2)[C@]23OC(=O)O[C@H]2[C@H](OC(=O)[C@H](O)[C@H](CC(C)C)NC(=O)OC(C)(C)C)C(C)=C1C3(C)C			2.4			5.74			2.39			21.2
CO[C@H]1C(=O)[C@]2(C)[C@@H](OC)C[C@H]3OC[C@@]3(OC(C)=O)[C@H]2[C@H](OC(=O)c2ccccc2)[C@]23OC(=O)O[C@H]2[C@H](OC(=O)[C@H](O)[C@@H](NC(=O)OC(C)(C)C)c2ccccc2)C(C)=C1C3(C)C	89	98.2	2.83	95.9	94.7	18.2	82.2	84.7	6.42	89.8	93.5	2.1
CO[C@H]1C[C@H]2OC[C@@]2(OC(C)=O)[C@H]2[C@H](OC(=O)c3ccccc3)[C@]3(O)C[C@H](OC(=O)[C@H](O)[C@H](CC(C)C)NC(=O)OC(C)(C)C)C(C)=C([C@@H](OC(=O)N(C)C)C(=O)[C@]12C)C3(C)C		101	8.17			32.6				89		1.7
